A selection: hits, their analogues and other compounds. The true share with any hit is near 1.2%.
PfG6PD inh – PfG6PD (Plasmodium falciparum) enzyme inhibition. 0.78% of 350,000 active. inhibition, % at 20 µM. PfGluPho enzyme, NADPH resazurin-diaphorase fluorescence;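 active = inhibition reaching at least a set limit at 20 µM in the primary screen, cut at about 59% in these data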
HKDC1 inhibitor – blocks human hexokinase HKDC1 activity; Q2TB90; 0.16% of 340,000 active; inhibition, % at 20 µM; recombinant HKDC1, G6PDH/diaphorase resazurin coupled fluorescence;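 active = inhibition above about 35% when tested at 20 µM, limit read from the data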
Target sequence (Q2TB90 whole entry, looked up): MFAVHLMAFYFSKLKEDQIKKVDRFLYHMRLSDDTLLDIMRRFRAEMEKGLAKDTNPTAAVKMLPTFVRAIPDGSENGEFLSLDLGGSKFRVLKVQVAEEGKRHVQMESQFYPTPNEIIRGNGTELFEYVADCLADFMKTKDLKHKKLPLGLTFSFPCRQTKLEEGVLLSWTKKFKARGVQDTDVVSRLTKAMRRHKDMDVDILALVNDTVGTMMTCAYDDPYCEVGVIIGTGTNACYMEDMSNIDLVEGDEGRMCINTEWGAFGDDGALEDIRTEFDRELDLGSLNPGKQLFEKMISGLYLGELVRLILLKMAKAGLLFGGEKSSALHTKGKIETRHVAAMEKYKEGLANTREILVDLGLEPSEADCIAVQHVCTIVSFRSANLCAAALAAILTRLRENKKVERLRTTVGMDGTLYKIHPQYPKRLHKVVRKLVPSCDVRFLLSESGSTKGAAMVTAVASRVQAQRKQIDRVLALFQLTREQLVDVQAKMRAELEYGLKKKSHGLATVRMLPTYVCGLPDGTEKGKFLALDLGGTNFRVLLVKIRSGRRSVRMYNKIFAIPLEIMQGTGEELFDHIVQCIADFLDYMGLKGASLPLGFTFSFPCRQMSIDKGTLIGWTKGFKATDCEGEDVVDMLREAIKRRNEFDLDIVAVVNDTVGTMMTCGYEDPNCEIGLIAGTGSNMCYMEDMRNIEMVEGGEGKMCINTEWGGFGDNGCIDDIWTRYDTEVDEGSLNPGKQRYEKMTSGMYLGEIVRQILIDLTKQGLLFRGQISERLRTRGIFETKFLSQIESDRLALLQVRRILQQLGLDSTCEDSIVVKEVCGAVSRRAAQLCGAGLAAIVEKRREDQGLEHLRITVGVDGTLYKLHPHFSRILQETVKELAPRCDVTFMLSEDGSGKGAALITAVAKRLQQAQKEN
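Test system: recombinant HKDC1 (HK5) hexokinase enzyme, produced in-house; Amount: enzyme 5 µg/mL final; Buffer or medium: Tris pH 8.0 buffer with MgCl2, Tween-20, BSA, BME; Reagent: glucose and ATP substrates; Doses: 20 µM test compound, 1% DMSO; Incubation: 90 min reaction incubation at room temperature, dark; Detection: resorufin fluorescence at 613 nm.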
Diaph inh CS – diaphorase inhibition or chemical oxidation counter-screen. 0.69% of 190,000 active. inhibition, % at 20 µM. diaphorase resazurin-to-resorufin fluorescence, NADH, 16 min; bacterial (C. kluyveri) enzyme, not human. AID 1217;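 active = primary screen inhibition at 20 µM above a set limit, cut at about 50% in these data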
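System: Bacterial diaphorase enzyme (C. kluyveri) | Incubation: 16-min room-temperature incubation before reading | Benchmarks: No-NADH positive control and DMSO neutral control | Measured by: Resorufin fluorescence 544/590 nm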
G6PDH CS – counter-screen for G6PDH assay hits: L. mesenteroides G6PDH inhibition. Purified L. mesenteroides G6PDH, diaphorase/resazurin coupled fluorescence, 45 min. 0.12% of 200,000 active. inhibition, % at 5 µM; in the data active = inhibition above about 50%
Diaph act CS – activates diaphorase or chemically reduces, flagging diaphorase assay artifacts. Diaphorase/resazurin coupled assay, resorufin fluorescence, 16 min; stronger effect = higher value; 1 = vehicle wells, 0 = NADH-free wells. activation factor at 20 µM. 0.005% of 190,000 active. AID 1229;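 active = diaphorase activity raised at least twofold by the compound at 20 µM; inactive = activation factor below 2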
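Test system: Clostridium kluyveri diaphorase, purified enzyme. Buffer or medium: 50 mM HEPES pH 7.4 buffer plus MgCl2 and Tween 20. Also added: 0.114 mM NADH and 0.1 mM resazurin, final amounts. Dosing: compound 20 µM once, DMSO 1%. Schedule: 16 min enzyme reaction, ambient temperature. Detection: fluorescence of resorufin, 544 nm excitation, 590 nm emission.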
HKDC1 act conf2 – HKDC1 (human) activation, single-dose confirmed; 14% of 740 active; AID 504708; recombinant HKDC1, G6PDH/diaphorase resazurin fluorescence; stronger effect = lower value; shares compounds with HKDC1 inhibitor; inhibition, % at 20 µM;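 active = inhibition at or below a set negative limit, negative inhibition meaning the enzyme was activated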
PfG6PD confirm – confirmation of Plasmodium falciparum G6PD inhibitors; AID 504753; shares compounds with PfG6PD inh; recombinant PfGluPho, NADPH-diaphorase-resazurin fluorescence; 34% of 2,400 active; inhibition, % at 20 µM;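 active = inhibition of at least 50% at 20 µM in any single replicate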
Diaphorase 10uM – inhibits diaphorase or oxidizes, flagging false PfG6PD hits. shares compounds with PfG6PD inh. diaphorase-coupled resazurin reduction, fluorescence, NADPH 10 uM. inhibition, % at 20 µM. 39% of 820 active;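 active = average inhibition reaching 50% or more with the compound at 20 µM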;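 also: resorufin red fluorescence formed as diaphorase reduces resazurin using NADPH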
Diaphorase 30uM – inhibits diaphorase or oxidizes, flagging false PfG6PD hits | shares compounds with PfG6PD inh | Diaphorase/resazurin coupled assay, resorufin fluorescence, 30 uM NADPH | inhibition, % at 20 µM | 29% of 820 active | AID 504863;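 active = inhibition averaging 50% or more, tested at 20 µM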
Hits are given with their value; - = inactive; . = not tested or not shown.

SMILES	PfG6PD inh	HKDC1 inhibitor	Diaph inh CS	G6PDH CS	Diaph act CS	PfG6PD confirm	others
COc1ccc(/C=N/Nc2cc(C)nc3c(C)cccc23)cc1	76.1	-	.	.	.	-
O=C(Nc1cccc(S(=O)(=O)Nc2ccccc2F)c1)c1ccc2ccccc2n1	76	-	-	-	-	-
COc1ccc(Br)c(OC)c1C(=O)NC(=O)Nc1nc(C)cc(C)n1	106	-	.	.	.	74	Diaphorase 10uM=68;Diaphorase 30uM=65
COc1ccc(-c2nc3ccccc3n2OCC(=O)O)cc1	-	-	-	-	-	.
Cc1cc(NC(=O)CSc2ncnc3sccc23)no1	-	-	-	-	-	.
COC(=O)CCC(=O)OC1(C)C(=O)C2=CN(CCCOC(C)C)C(c3ccc(OC)cc3)=CC2=C(Br)C1=O (configuration not stated)	82.0	-	.	.	.	-
O=C(CN(C(=O)CCC(=O)Nc1ccccn1)c1ccc2c(c1)OCO2)NCc1ccc(F)cc1	-	-	.	.	.	.	HKDC1 act conf2=-
CN=c1sc2c(n1C)C(=O)c1ccccc1C2=O	72.2	-	.	.	.	-
CCN1CCN(Cc2ccc(NC(=O)c3ccc(C)c(NC(=O)c4ccno4)c3)cc2C(F)(F)F)CC1	-	-	.	.	.	.
CCc1nnc(NC(=O)CCN2C(=O)C3CCCCC3C2=O)s1 (configuration not stated)	-	-	.	.	.	.
COc1cc(C(=O)Nc2nc(C)c(Cc3ccc4c(c3)OCO4)s2)cc(OC)c1OC	62.3	-	-	-	-	-
CCOC(=O)c1c(NC(=O)OC)sc(C(=O)N(C)C)c1C	-	-	-	-	-	.
COc1cccc2c1nc(C)c1cc(C)oc12	-	-	-	-	-	.
CCOc1ccc(NC(=O)CN(C)C(=O)c2ccccc2OCc2c(C)noc2C)cc1OCC	-	-	.	.	.	.
CCCN(Cc1cc2ccc(C)cc2[nH]c1=O)C(=O)c1ccccn1	96.0	-	-	-	-	69.3	Diaphorase 10uM=50.2;Diaphorase 30uM=50.4
COc1ccc(S(=O)(=O)N2CCN(C(=O)c3cc4c(s3)CCC4)CC2)cc1	-	-	.	.	.	.	HKDC1 act conf2=-
CCc1cc[n+](C2=C([O-])c3ccccc3C(=O)/C2=N\S(=O)(=O)c2cccs2)cc1	95	-	-	51	-	72	Diaphorase 10uM=66;Diaphorase 30uM=75
C/C(=N\NC(=O)c1cc(C2CC2)nc2ccccc12)c1ccc(C)s1	-	-	-	-	-	.
COc1cc(N=c2ssnc2Cl)cc(OC)c1	78.3	-	-	-	-	65.3	HKDC1 act conf2=-;Diaphorase 10uM=-;Diaphorase 30uM=-
CC(C)c1nc2sc3c(=O)n(N)cnc3c2c2c1COC(C)(C)C2	60	-	-	-	-	-
O=C(O)c1cc(O)c2c(c1)[C@@H]([C@H]1c3cc(C(=O)O)cc(O)c3C(=O)c3c(O[C@@H]4O[C@H](CO)[C@@H](O)[C@H](O)[C@H]4O)cccc31)c1cccc(OC3O[C@H](CO)[C@@H](O)[C@H](O)[C@H]3O)c1C2=O (some centres not stated)	68.5	83.2	.	.	.	-	HKDC1 act conf2=-
CCCc1c(C(=O)N/N=C(\C)c2ccccn2)nnn1-c1nonc1N	-	.	.	.	.	.
CN(CC(=O)Nc1ccccc1Br)C(=O)c1ccc(-c2ccc(Cl)cc2)o1	-	-	.	.	.	.
Cc1ccc(N(C(=O)c2csnn2)C(C(=O)NC2CCCC2)c2cccnc2)c(C)c1 (configuration not stated)	-	-	.	.	.	.
COc1ccc(NC2CCCN(Cc3cccc4cnccc34)C2)cc1OC (configuration not stated)	64.8	-	.	.	.	58.1	Diaphorase 10uM=-;Diaphorase 30uM=-
SMILES	PfG6PD inh	HKDC1 inhibitor	Diaph inh CS	G6PDH CS	Diaph act CS	PfG6PD confirm	others
CCSc1nnc(NC(=O)c2ccc3ccccc3n2)s1	71	-	-	-	-	-
O=C(NC1=C(NC2CCS(=O)(=O)C2)C(=O)c2ccccc2C1=O)c1ccccc1 (configuration not stated)	103.8	53.0	71.5	51.4	-	95.4	HKDC1 act conf2=-;Diaphorase 10uM=98.2;Diaphorase 30uM=90.0
CC1(C)Cc2c(sc(NC(=O)c3ccccc3)c2C(=O)O)CO1	88	-	-	-	-	-
COc1cccc(C(=O)/C=C2\Sc3ccccc3N2C)c1	82.0	-	-	-	-	-
CCOc1ccc(C(=O)/C=C/c2cn(CN3CCN(C)CC3)c3ccccc23)cc1	61.6	-	-	-	-	-
Cc1cccc(C(=O)Nc2cccc(NC(=O)c3ccccc3)c2)c1	-	-	.	.	.	.
Cc1ccnc(SCc2ccc(C(=O)O)cc2)n1	-	-	.	.	.	.
COc1ccc(CSCC(=O)N/N=C/c2ccccc2OCc2ccccc2)cc1	89.5	-	-	-	-	-
CCN(CC)c1ccc(NC(=O)c2ccccc2Br)cc1S(=O)(=O)Nc1ccccc1OC	86.1	-	-	-	-	63.6	HKDC1 act conf2=-;Diaphorase 10uM=-;Diaphorase 30uM=-
CCN(CC)S(=O)(=O)c1cccc(C(=O)N/N=C/c2ccc(O)c(O)c2O)c1	66.0	-	80.1	-	-	71.3	Diaphorase 10uM=76.0;Diaphorase 30uM=85.8
CC1(C)NC(=O)N(CC(=O)OCC(=O)Nc2cc(S(=O)(=O)N3CCCCC3)ccc2Cl)C1=O	-	-	-	-	-	.
CCN(CC)S(=O)(=O)c1cccc(C(=O)N/N=C(\C)c2ccc(O)cc2O)c1	-	-	-	-	-	.	HKDC1 act conf2=-
COc1cc(Br)c(C(=O)c2nccc3cc(OC)c(OC)cc23)cc1OC	88.2	-	.	.	.	-
CCCCCCn1c(=O)n2n(c1=O)[C@@H]1CN(S(=O)(=O)c3ccc(C)cc3)C[C@]1(O)[C@@H](OC(=O)NC1CC1)C2	-	.	.	.	.	.
CN(Cc1ccc(Cl)cc1Cl)C(=O)Cc1ccc(S(=O)(=O)N2CCOCC2)s1	-	.	.	.	.	.
Cn1nc([N+](=O)[O-])c2c(-c3nc4ccccc4s3)c(N)n(C3CCCCC3)c2c1=O	77.1	-	-	-	-	-
COc1ccc(O)c(/C=N/NC(=S)Nc2cccc(S(=O)(=O)N(C)C)c2)c1	-	-	-	-	-	.
COc1cccc2c3cccc(OC)c3c3[nH]cnc3c12	67.8	-	.	.	.	-
O=C1C(=O)c2ccccc2C([O-])=C1[n+]1ccccc1	-	-	.	.	.	.
Cc1ccc(NS(=O)(=O)c2ccc(C(=O)NCc3ccc(S(N)(=O)=O)cc3)cc2)cc1	-	-	.	.	.	.
CC(=O)OCC1(C)CN(c2ccccc2)NC1=O (configuration not stated)	97	-	-	-	-	90	Diaphorase 10uM=-;Diaphorase 30uM=-
COc1cc(N(C)C)ccc1C=c1c2ccccc2n2c1cc(-c1ccccc1)[n+]2C	83.0	41.3	.	.	.	76.0	HKDC1 act conf2=-;Diaphorase 10uM=-;Diaphorase 30uM=-
COc1cc(C)ccc1Oc1ccc([N+](=O)[O-])cc1	63	-	.	.	.	-
Cc1ccc(Nc2nc(N)nc(CCl)n2)c(C)c1	-	-	.	.	.	.
CCCCCCNC(=O)O[C@H]1Cn2c(=O)n(CCCCCC)c(=O)n2[C@@H]2CN(S(=O)(=O)c3ccc(C)cc3)C[C@]12O	71	.	.	.	.	-

Bioassay records as filed in PubChem.
